ChEMBL document CHEMBL1139725, “Synthesis and SAR of novel hydantoin derivatives as selective androgen receptor modulators” (2006)
The source made the active and inactive calls. The rule behind the calls is not given here.

tested on: Rattus norvegicus; experiment: Inhibition of seminal vesicle weight in Sprague-Dawley rat at 2 mg/day, po relative to control; type: functional; settings: not given
Method in brief: (§1)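 Five-day antagonist assay in immature (about 50 g) castrated male Sprague–Dawley rats. Compound given po in 20% cyclodextrin once daily at 2 mg/day for 5 days, with testosterone propionate co-dosed sc in sesame oil at 0.1 mg/d ([…]). Read-out is % inhibition of testosterone-enhanced tissue weight, with vehicle control set to 100% and testosterone-alone control to 0%; n = 3/group.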

SMILES | Inhibition
CC12CNC(=O)N1C(=O)N(c1ccc(C#N)c(C(F)(F)F)c1)C2=O (stereo unspecified) | 86%
CC12COC(=O)N1C(=O)N(c1ccc([N+](=O)[O-])c(C(F)(F)F)c1)C2=O (stereo unspecified) | 28%
CN1CC2(C)C(=O)N(c3ccc(C#N)c(C(F)(F)F)c3)C(=O)N2C1=O (stereo unspecified) | 85%
CC12CNC(=O)N1C(=O)N(c1ccc(Cl)c(C(F)(F)F)c1)C2=O (stereo unspecified) | 19%
CC12CNC(=O)N1C(=O)N(c1ccc([N+](=O)[O-])c(C(F)(F)F)c1)C2=O (stereo unspecified) | 15%
C[C@@]12CCCN1C(=O)N(c1ccc(Cl)c(C(F)(F)F)c1)C2=O | <10%
C[C@@]12CCCN1C(=S)N(c1ccc(C#N)c(C(F)(F)F)c1)C2=O | 95%
C[C@@]12CCCN1C(=S)N(c1ccc(Cl)c(Cl)c1)C2=O | 27%
C[C@@]12CCCN1C(=S)N(c1ccc(Cl)c(C(F)(F)F)c1)C2=O | <10%
CC12COC(=O)N1C(=O)N(c1ccc(C#N)c(C(F)(F)F)c1)C2=O (stereo unspecified) | 80%
CC12COC(=O)N1C(=O)N(c1ccc(Cl)c(C(F)(F)F)c1)C2=O (stereo unspecified) | 51%
C[C@@]12CCCN1C(=O)N(c1ccc(Cl)c(Cl)c1)C2=O | 16%
CC(O)(CS(=O)(=O)c1ccc(F)cc1)C(=O)Nc1ccc(C#N)c(C(F)(F)F)c1 (stereo unspecified) [BICALUTAMIDE] | 80%
CN1CC2(C)C(=O)N(c3ccc(Cl)c(C(F)(F)F)c3)C(=O)N2C1=O (stereo unspecified) | 85%
C[C@@]12CCCN1C(=O)N(c1ccc(C#N)c(C(F)(F)F)c1)C2=O | <10%

tested on: Rattus norvegicus; experiment: Inhibition of prostate weight in Sprague-Dawley rat at 2 mg/day, po relative to control; type: functional, Prostate gland; settings: not given; method in brief: as §1

SMILES | Inhibition
CC12CNC(=O)N1C(=O)N(c1ccc(C#N)c(C(F)(F)F)c1)C2=O (stereo unspecified) | 79%
CC12COC(=O)N1C(=O)N(c1ccc([N+](=O)[O-])c(C(F)(F)F)c1)C2=O (stereo unspecified) | 43%
CN1CC2(C)C(=O)N(c3ccc(C#N)c(C(F)(F)F)c3)C(=O)N2C1=O (stereo unspecified) | 87%
CC12CNC(=O)N1C(=O)N(c1ccc(Cl)c(C(F)(F)F)c1)C2=O (stereo unspecified) | 33%
CC12CNC(=O)N1C(=O)N(c1ccc([N+](=O)[O-])c(C(F)(F)F)c1)C2=O (stereo unspecified) | 32%
C[C@@]12CCCN1C(=O)N(c1ccc(Cl)c(C(F)(F)F)c1)C2=O | 32%
CCOC(=O)C1=NN2C(=O)N(c3ccc([N+](=O)[O-])c(C(F)(F)F)c3)C(=O)C2(C)C1 (stereo unspecified) | 35%
CC(=O)Nc1ccc(C2=NN3C(=O)N(c4ccc(C#N)c(C(F)(F)F)c4)C(=O)C3(C)C2)cc1 (stereo unspecified) | 25%
C[C@@]12CC(C(F)(F)F)=NN1C(=O)N(c1ccc(C#N)c(C(F)(F)F)c1)C2=O | 26%
C[C@@]12CCCN1C(=S)N(c1ccc(C#N)c(C(F)(F)F)c1)C2=O | 78%
C[C@@]12CCCN1C(=S)N(c1ccc(Cl)c(Cl)c1)C2=O | 17%
C[C@@]12CC(C(F)(F)F)=NN1S(=O)(=O)N(c1ccc(C#N)c(C(F)(F)F)c1)C2=O | 28%
CCOC(=O)C1=NN2C(=O)N(c3ccc(C#N)c(C(F)(F)F)c3)C(=O)C2(C)C1 (stereo unspecified) | 16%
C[C@@]12CCCN1C(=S)N(c1ccc(Cl)c(C(F)(F)F)c1)C2=O | 19%
CC12COC(=O)N1C(=O)N(c1ccc(C#N)c(C(F)(F)F)c1)C2=O (stereo unspecified) | 75%
CC12COC(=O)N1C(=O)N(c1ccc(Cl)c(C(F)(F)F)c1)C2=O (stereo unspecified) | 55%
C[C@@]12CCCN1C(=O)N(c1ccc(Cl)c(Cl)c1)C2=O | 11%
CC(O)(CS(=O)(=O)c1ccc(F)cc1)C(=O)Nc1ccc(C#N)c(C(F)(F)F)c1 (stereo unspecified) [BICALUTAMIDE] | 70%
CC12CC=NN1C(=O)N(c1ccc(C#N)c(C(F)(F)F)c1)C2=O (stereo unspecified) | 26%
C[C@]12CC(C(F)(F)F)=NN1C(=O)N(c1ccc(C#N)c(C(F)(F)F)c1)C2=O | 21%
CC12CC(C(F)(F)F)=NN1C(=O)N(c1ccc([N+](=O)[O-])c(C(F)(F)F)c1)C2=O (stereo unspecified) | 39%
CN1CC2(C)C(=O)N(c3ccc(Cl)c(C(F)(F)F)c3)C(=O)N2C1=O (stereo unspecified) | 77%
CCOC(=O)C1=NN2C(=O)C(=O)N(c3ccc(C#N)c(C(F)(F)F)c3)C(=O)C2(C)C1 (stereo unspecified) | 15%
C[C@@]12CCCN1C(=O)N(c1ccc(C#N)c(C(F)(F)F)c1)C2=O | 69%
C[C@@]12CC(C(F)(F)F)=NN1[S+]([O-])N(c1ccc(C#N)c(C(F)(F)F)c1)C2=O (stereo partly specified) | 41%
C[C@@]12CC(C(F)(F)F)=NN1C(=O)C(=O)N(c1ccc(C#N)c(C(F)(F)F)c1)C2=O | 27%

tested on: Rattus norvegicus; experiment: Stimulation of prostate weight in Sprague-Dawley rat at 5 mg/kg, sc; type: functional, Prostate gland; settings: route subcutaneous
Method in brief: (§2)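 Testosterone propionate injected sc at the nape of the neck at 5 mg/kg in sesame oil, in immature (about 50 g) castrated male Sprague–Dawley rats in a five-day modified Hershberger assay. Read-out is stimulation of tissue weight.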

SMILES | Activity
CCC(=O)O[C@H]1CC[C@H]2[C@@H]3CCC4=CC(=O)CC[C@]4(C)[C@H]3CC[C@]12C [TESTOSTERONE PROPIONATE] | 100%

organism: Rattus norvegicus; experiment: Stimulation of prostate weight in Sprague-Dawley rat at 3 mg/day relative to testosterone; type: functional, Prostate gland; settings: not given
Method in brief: (§3)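 Agonist mode of a five-day modified Hershberger assay in immature (about 50 g) castrated male Sprague–Dawley rats. Activity is % stimulation of tissue weight, with vehicle-treated control set to 0% and testosterone-alone control to 100%.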

SMILES | Activity
C[C@@]12CC(C(F)(F)F)=NN1C(=O)N(c1ccc(C#N)c(C(F)(F)F)c1)C2=O | 11%
C[C@]12CC(C(F)(F)F)=NN1C(=O)N(c1ccc(C#N)c(C(F)(F)F)c1)C2=O | 14%

tested on: Rattus norvegicus; experiment: Stimulation of levator ani muscle weight Sprague-Dawley rat at 5 mg/kg, sc; type: functional; settings: route subcutaneous; method in brief: as §2

SMILES | Activity
CCC(=O)O[C@H]1CC[C@H]2[C@@H]3CCC4=CC(=O)CC[C@]4(C)[C@H]3CC[C@]12C [TESTOSTERONE PROPIONATE] | 100%

tested on: Rattus norvegicus; experiment: Stimulation of prostate weight in Sprague-Dawley rat at 2 mg/day, po relative to testosterone; type: functional, Prostate gland; settings: not given; method in brief: as §3

SMILES | Activity
CCOC(=O)C1=NN2C(=O)N(c3ccc([N+](=O)[O-])c(C(F)(F)F)c3)C(=O)C2(C)C1 (stereo unspecified) | <10%
CC(=O)Nc1ccc(C2=NN3C(=O)N(c4ccc(C#N)c(C(F)(F)F)c4)C(=O)C3(C)C2)cc1 (stereo unspecified) | <10%
C[C@@]12CC(C(F)(F)F)=NN1S(=O)(=O)N(c1ccc(C#N)c(C(F)(F)F)c1)C2=O | 41%
CCOC(=O)C1=NN2C(=O)N(c3ccc(C#N)c(C(F)(F)F)c3)C(=O)C2(C)C1 (stereo unspecified) | <10%
CC12CC=NN1C(=O)N(c1ccc(C#N)c(C(F)(F)F)c1)C2=O (stereo unspecified) | <10%
CC12CC(C(F)(F)F)=NN1C(=O)N(c1ccc([N+](=O)[O-])c(C(F)(F)F)c1)C2=O (stereo unspecified) | 51%
CCOC(=O)C1=NN2C(=O)C(=O)N(c3ccc(C#N)c(C(F)(F)F)c3)C(=O)C2(C)C1 (stereo unspecified) | <10%
C[C@@]12CC(C(F)(F)F)=NN1[S+]([O-])N(c1ccc(C#N)c(C(F)(F)F)c1)C2=O (stereo partly specified) | 58%
C[C@@]12CC(C(F)(F)F)=NN1C(=O)C(=O)N(c1ccc(C#N)c(C(F)(F)F)c1)C2=O | 12%

same assay, conditions: Prostate gland

SMILES | Activity
C[C@@]12CCCN1C(=S)N(c1ccc(Cl)c(Cl)c1)C2=O | inactive
C[C@@]12CCCN1C(=O)N(c1ccc(Cl)c(Cl)c1)C2=O | inactive

organism: Rattus norvegicus; experiment: Stimulation of levator ani muscle weight in Sprague-Dawley rat at 2 mg/day relative to testosterone; type: functional; settings: not given; method in brief: as §3

SMILES | Activity
CCOC(=O)C1=NN2C(=O)N(c3ccc([N+](=O)[O-])c(C(F)(F)F)c3)C(=O)C2(C)C1 (stereo unspecified) | <10%
CC(=O)Nc1ccc(C2=NN3C(=O)N(c4ccc(C#N)c(C(F)(F)F)c4)C(=O)C3(C)C2)cc1 (stereo unspecified) | 13%
C[C@@]12CC(C(F)(F)F)=NN1S(=O)(=O)N(c1ccc(C#N)c(C(F)(F)F)c1)C2=O | 66%
CC12CC=NN1C(=O)N(c1ccc(C#N)c(C(F)(F)F)c1)C2=O (stereo unspecified) | <10%
CC12CC(C(F)(F)F)=NN1C(=O)N(c1ccc([N+](=O)[O-])c(C(F)(F)F)c1)C2=O (stereo unspecified) | 73%
CCOC(=O)C1=NN2C(=O)C(=O)N(c3ccc(C#N)c(C(F)(F)F)c3)C(=O)C2(C)C1 (stereo unspecified) | <10%
C[C@@]12CC(C(F)(F)F)=NN1[S+]([O-])N(c1ccc(C#N)c(C(F)(F)F)c1)C2=O (stereo partly specified) | 117%
C[C@@]12CC(C(F)(F)F)=NN1C(=O)C(=O)N(c1ccc(C#N)c(C(F)(F)F)c1)C2=O | 21%

organism: Rattus norvegicus; experiment: Stimulation of levator ani muscle weight in Sprague-Dawley rat relative to testosterone; type: functional; settings: not given; method in brief: as §3

SMILES | Activity
C[C@@]12CCCN1C(=O)N(c1ccc(Cl)c(C(F)(F)F)c1)C2=O | inactive
C[C@@]12CC(C(F)(F)F)=NN1C(=O)N(c1ccc(C#N)c(C(F)(F)F)c1)C2=O | 75%
C[C@@]12CCCN1C(=S)N(c1ccc(C#N)c(C(F)(F)F)c1)C2=O | inactive
C[C@@]12CCCN1C(=S)N(c1ccc(Cl)c(Cl)c1)C2=O | inactive
CCOC(=O)C1=NN2C(=O)N(c3ccc(C#N)c(C(F)(F)F)c3)C(=O)C2(C)C1 (stereo unspecified) | <10%
C[C@@]12CCCN1C(=S)N(c1ccc(Cl)c(C(F)(F)F)c1)C2=O | inactive
C[C@@]12CCCN1C(=O)N(c1ccc(Cl)c(Cl)c1)C2=O | inactive
CC(O)(CS(=O)(=O)c1ccc(F)cc1)C(=O)Nc1ccc(C#N)c(C(F)(F)F)c1 (stereo unspecified) [BICALUTAMIDE] | inactive
C[C@]12CC(C(F)(F)F)=NN1C(=O)N(c1ccc(C#N)c(C(F)(F)F)c1)C2=O | 42%
C[C@@]12CCCN1C(=O)N(c1ccc(C#N)c(C(F)(F)F)c1)C2=O | inactive

organism: Rattus norvegicus; experiment: Stimulation of prostate weight in Sprague-Dawley rat relative to testosterone; type: functional, organism-based; settings: Prostate gland
Method in brief: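 Immature castrated male Sprague–Dawley rats (about 50 g) were dosed for five days. Prostate weight was expressed as percent stimulation: vehicle-treated controls were set to 0% and testosterone-alone controls to 100%. The testosterone propionate reference was given subcutaneously at the nape of the neck at 5 mg/kg in sesame oil.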

SMILES | Activity
C[C@@]12CCCN1C(=O)N(c1ccc(Cl)c(C(F)(F)F)c1)C2=O | inactive
C[C@@]12CCCN1C(=S)N(c1ccc(C#N)c(C(F)(F)F)c1)C2=O | inactive
C[C@@]12CCCN1C(=S)N(c1ccc(Cl)c(Cl)c1)C2=O | inactive
C[C@@]12CCCN1C(=S)N(c1ccc(Cl)c(C(F)(F)F)c1)C2=O | inactive
C[C@@]12CCCN1C(=O)N(c1ccc(Cl)c(Cl)c1)C2=O | inactive
CC(O)(CS(=O)(=O)c1ccc(F)cc1)C(=O)Nc1ccc(C#N)c(C(F)(F)F)c1 (stereo unspecified) [BICALUTAMIDE] | inactive
C[C@@]12CCCN1C(=O)N(c1ccc(C#N)c(C(F)(F)F)c1)C2=O | inactive
